# Active and inactive are the calls of the source. The calls are words filed in the database; no cut-off is given here.
# Columns and labels:
# [1] = molecular target: Cyclin-dependent kinase 7 (Homo sapiens) (UniProt P50613); assay: Inhibition of CDK7 in human HEK293 cells assessed as reduction in CDK7 level at 10 uM incubated for 24 hrs by Western blot analysis; format: cell-based
# Outline: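 HEK293 cells were treated at indicated concentrations for 24 h. Lysates were analysed by western blot and probed for CDK family members, including CDK7 and CDK9.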
# [2] = molecular target: Protein cereblon/Cyclin-dependent kinase 9 (Homo sapiens, UniProt P50750+Q96SW2); assay: Protac activity at CDK9/CRBN in human HEK293 cells assessed as degradation of CDK9 at 0.01 to 10 uM incubated for 24 hrs by Western blot analysis; format: cell-based; settings: dose 0.01-10 µM
# Outline: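 HEK293 cells were treated with increasing concentrations (0.01–10 μM) for 24 hr. Lysates were analysed by western blot for CDK9 degradation.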
# Chain of Protein cereblon/Cyclin-dependent kinase 9 (P50750 whole entry, looked up): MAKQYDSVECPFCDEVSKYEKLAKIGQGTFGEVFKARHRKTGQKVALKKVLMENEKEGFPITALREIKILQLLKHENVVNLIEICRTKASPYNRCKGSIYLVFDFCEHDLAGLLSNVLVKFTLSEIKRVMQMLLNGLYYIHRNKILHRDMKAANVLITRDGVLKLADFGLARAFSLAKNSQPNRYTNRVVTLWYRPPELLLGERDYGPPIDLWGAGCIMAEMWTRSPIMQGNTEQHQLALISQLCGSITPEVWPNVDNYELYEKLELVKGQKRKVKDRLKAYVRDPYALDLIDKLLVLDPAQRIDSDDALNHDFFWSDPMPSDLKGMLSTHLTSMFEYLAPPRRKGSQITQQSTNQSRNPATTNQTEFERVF
# Chain of Protein cereblon/Cyclin-dependent kinase 9 (Q96SW2 whole entry, looked up): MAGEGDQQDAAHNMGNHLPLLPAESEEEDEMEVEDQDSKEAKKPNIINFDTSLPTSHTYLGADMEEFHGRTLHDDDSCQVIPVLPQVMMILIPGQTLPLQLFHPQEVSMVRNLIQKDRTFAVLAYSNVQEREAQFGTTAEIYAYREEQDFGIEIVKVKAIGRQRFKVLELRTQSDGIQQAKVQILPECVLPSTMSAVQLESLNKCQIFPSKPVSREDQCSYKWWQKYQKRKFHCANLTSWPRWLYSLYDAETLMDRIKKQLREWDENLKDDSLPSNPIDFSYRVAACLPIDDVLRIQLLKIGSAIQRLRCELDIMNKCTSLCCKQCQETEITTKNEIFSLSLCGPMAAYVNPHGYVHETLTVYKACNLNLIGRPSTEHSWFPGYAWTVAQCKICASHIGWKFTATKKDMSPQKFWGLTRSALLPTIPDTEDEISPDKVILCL
# Chain of Cyclin-dependent kinase 7 (Homo sapiens) (P50613 whole entry): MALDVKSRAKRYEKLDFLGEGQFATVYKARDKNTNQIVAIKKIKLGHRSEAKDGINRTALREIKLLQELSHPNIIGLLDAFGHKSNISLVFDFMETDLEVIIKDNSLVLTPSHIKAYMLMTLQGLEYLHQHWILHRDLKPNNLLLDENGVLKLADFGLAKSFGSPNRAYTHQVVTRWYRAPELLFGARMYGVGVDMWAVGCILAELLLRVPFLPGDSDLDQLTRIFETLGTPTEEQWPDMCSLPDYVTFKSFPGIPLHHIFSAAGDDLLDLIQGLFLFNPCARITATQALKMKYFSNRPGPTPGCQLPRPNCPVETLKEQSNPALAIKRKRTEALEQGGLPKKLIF
Activity [1],Activity [2],SMILES
inactive,,CN1CC[C@H](c2c(O)cc(O)c3c(=O)cc(-c4ccccc4Cl)oc23)[C@H](O)C1
,inactive,O=C(COc1ccc(CC(=O)Nc2cc(C3CCC3)[nH]n2)cc1)NCCCCNc1cccc2c1C(=O)N(C1CCC(=O)NC1=O)C2=O (stereo not drawn)
,inactive,O=C(COc1ccc(CC(=O)Nc2cc(C3CCC3)[nH]n2)cc1)NCCCOCCOCCOCCCNc1cccc2c1C(=O)N(C1CCC(=O)NC1=O)C2=O (stereo not drawn)

# — ChEMBL document CHEMBL4819106, “Aminopyrazole based CDK9 PROTAC sensitizes pancreatic cancer cells to venetoclax” (Bioorg Med Chem Lett, 2021)
